In ChEMBL document CHEMBL5329173, “Proline pre-conditioning of Jurkat cells improves recovery after cryopreservation” (RSC Med Chem, 2023) one finds Activity and inhibition data, which are given here for three compounds.

The source made the active and inactive calls. No cut-off for these calls is given here.

Series [1] deals with Jurkat E6.1. Nature of the series: Effect of compound on cryopreserved human Jurkat E6.1 cells recovery assessed as increase in post-thaw cell recovery at 200 mM preincubated for 24 hrs followed by media replacement and cryopreserved at -1 degreeC/min to -80 degreeC/min and measured after 24 hrs post-thaw by trypan blue exclusion method (Rvb=63 %). It is filed as functional. In outline:
(§1)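 Cells were pre-incubated 24 h in medium with amino acid at the stated density, then the medium was replaced with fresh additive-free medium. Cells were adjusted to 1 × 10^6 cells per mL and held 10 min at room temperature in medium with 5% DMSO. They were cooled at −1 °C min−1 to −80 °C and stored ≥24 h. Thawing was 5 min in a 37 °C water bath, followed by culture at 37 °C, 5% CO2. Recovery relative to pre-freeze count was determined by trypan blue exclusion.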

A short description of series [2]: Cytotoxicity against human Jurkat E6.1 cells assessed as cell growth inhibition at 200 mM incubated for 24 hrs by trypan blue exclusion method relative to control. The following applies: read-out: Activity. It is filed as toxicity, cell-based. In short, it runs like this:
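Amino acid additives dissolved in complete Advanced RPMI 1640 (base medium contains 0.17 mM L-proline, 0.10 mM L-alanine) and sterile filtered. Jurkat cells seeded at 1 × 10^6 mL−1 and held 24 h at 37 °C, 5% CO2 without freezing. Counts taken every 4 h, with live/dead scored by trypan blue exclusion on an automated counter. Growth and viability were compared with additive-free medium; mean ± SD of independent experiments.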

Series [3] has as its system Jurkat E6.1. Nature of the series: Effect of compound on cryopreserved human Jurkat E6.1 cells recovery assessed as increase in post-thaw cell recovery at 0.5 millions/ml cell density at 200 mM preincubated for 24 hrs followed by media replacement and cryopreserved at -1 degreeC/min to […] and measured after 24 hrs post-thaw by trypan blue exclusion method. It is filed as functional. In short, it runs like this:
as §1

Series [4] deals with Jurkat E6.1. As to the kind of experiment: Effect of compound on cryopreserved human Jurkat E6.1 cells recovery assessed as increase in post-thaw cell recovery at 0.8 millions/ml cell density at 200 mM preincubated for 24 hrs followed by media replacement and cryopreserved at -1 degreeC/min to […] and measured after 24 hrs post-thaw by trypan blue exclusion method. It is filed as functional, cell-based. In outline:
as §1

In series [5] the test system is Jurkat E6.1. Nature of the series: Cytotoxicity against human Jurkat E6.1 cells assessed as decrease in metabolic activity at 200 mM incubated for 24 hrs by resazurin assay. It is filed as toxicity, cell-based. The following applies: jurkat e6.1, 24 h, 200000 µM. In outline:
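Cells were incubated 24 h at 37 °C in medium containing 200 mM additive, then readjusted to 1 × 10^6 cells per mL. They were resuspended in resazurin solution made in additive-free complete medium and incubated 3 or 4 h at 37 °C. Fluorescence was read at 590/35 nm emission and expressed as % of untreated control. Mean ± SD, at least three independent experiments.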

A short description of series [6]: Cytotoxicity against human Jurkat E6.1 cells assessed as cell growth inhibition at 100 mM incubated for 24 hrs by trypan blue exclusion method relative to control.

Take `C[C@H](N)C(=O)O` [ALANINE]: the Activity is given as 49% in the series on Jurkat E6.1 [1], 83% with Jurkat E6.1 [3] and “Non-Toxic” in the series with Jurkat E6.1 [5]. Besides, the inhibition at 24 h, 200000 µM in series [2] stood at 72%. Also, the result with Jurkat E6.1 [4] was Active.
For `O=C(O)[C@H]1CCCN1` [D-PROLINE], the Activity was 52% in the series on Jurkat E6.1 [1] and “Toxic” with Jurkat E6.1 [5]. For the same compound, the inhibition at 24 h, 200000 µM in series [2] is 107%.
As to `O=C(O)[C@@H]1CCCN1` [PROLINE], the results for the Activity in the series with Jurkat E6.1 [1], in the series with Jurkat E6.1 [3] and in the series with Jurkat E6.1 [5] were 70%, 77% and “Non-Toxic”, respectively. For the same compound, the inhibition at 24 h, 100000 µM in series [6] amounted to 34%. The inhibition at 24 h, 200000 µM in series [2] was 46%. The result with Jurkat E6.1 [4] was Active.
